We go through three molecules from ChEMBL document CHEMBL1158443, “Discovery of novel lipophilic inhibitors of OXA-10 enzyme (class D beta-lactamase) by screening amino analogs and homologs of citrate and isocitrate” (Bioorg Med Chem Lett, 2009).

pKi: −log10 of the molar value.

A short description of assay [1]: Competitive inhibition of TEM1 beta-lactamase at pH 5. In short, it runs like this: (§1)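 Ki came from plotting v0/vi against inhibitor concentration. v0/vi is the ratio of nitrocefin hydrolysis rates without and with inhibitor, monitored spectrophotometrically at 482 nm. Enzyme (1-100 nM) was preincubated with inhibitor for 30 min at 37 °C in the buffer for the stated pH.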

Assay [2] is described as follows: Inhibition of TEM1 beta-lactamase assessed as residual activity at 100 uM at pH 7 using phosphate buffer by spectrophotometry; values are per cent of control.
Assay [3] has as its target Beta-lactamase VIM-4 (Pseudomonas aeruginosa) (UniProt Q8KRJ3). The experiment in a line: Inhibition of Pseudomonas aeruginosa VIM4 beta-lactamase assessed as residual activity at 100 uM at pH 7 using HEPES buffer by spectrophotometry; values are per cent of control.
Assay [4] has as its target Beta-lactamase (Enterobacter cloacae) (UniProt P05364). The experiment in a line: Inhibition of Enterobacter cloacae P99 beta-lactamase assessed as residual activity at 100 uM at pH 7 using phosphate buffer by spectrophotometry; values are per cent of control.
The target in assay [5] is Beta-lactamase (Bacillus licheniformis) (UniProt P00808). The experiment in a line: Inhibition of Bacillus licheniformis BS3 beta-lactamase assessed as residual activity at 100 uM at pH 7 using phosphate buffer by spectrophotometry; values are per cent of control.
In assay [6] the target is T1, Beta-lactamase OXA-10 (Pseudomonas aeruginosa, UniProt P14489). Kind of assay: Inactivation of Pseudomonas aeruginosa OXA10 beta-lactamase at pH 7.
In a further assay the test system is Bacillus cereus. The experiment in a line: Inhibition of Bacillus cereus BC2 beta-lactamase assessed as residual activity at 100 uM at pH 5 using acetate buffer by spectrophotometry; values are per cent of control.
The target in assay [7] is Beta-lactamase OXA-10 (Pseudomonas aeruginosa) (UniProt P14489). Kind of assay: Inhibition of Pseudomonas aeruginosa OXA10 beta-lactamase assessed as residual activity at 100 uM at pH 7 using phosphate buffer by spectrophotometry; values are per cent of control.
Assay [8] addresses T1, Beta-lactamase OXA-10. Kind of assay: Competitive inhibition of Pseudomonas aeruginosa OXA10 beta-lactamase at pH 7. Put shortly:
as §1

Sequence of Beta-lactamase (Bacillus licheniformis) (P00808 whole entry): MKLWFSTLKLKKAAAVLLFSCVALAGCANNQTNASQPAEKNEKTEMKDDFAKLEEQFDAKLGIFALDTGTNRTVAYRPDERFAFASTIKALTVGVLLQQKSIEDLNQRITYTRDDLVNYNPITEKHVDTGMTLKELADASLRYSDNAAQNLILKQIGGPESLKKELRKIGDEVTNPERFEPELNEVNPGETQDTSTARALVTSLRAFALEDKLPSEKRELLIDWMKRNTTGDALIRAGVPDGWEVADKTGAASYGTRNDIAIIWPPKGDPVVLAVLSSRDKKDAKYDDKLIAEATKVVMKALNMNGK
Sequence of Beta-lactamase OXA-10 (Pseudomonas aeruginosa) (P14489 whole entry): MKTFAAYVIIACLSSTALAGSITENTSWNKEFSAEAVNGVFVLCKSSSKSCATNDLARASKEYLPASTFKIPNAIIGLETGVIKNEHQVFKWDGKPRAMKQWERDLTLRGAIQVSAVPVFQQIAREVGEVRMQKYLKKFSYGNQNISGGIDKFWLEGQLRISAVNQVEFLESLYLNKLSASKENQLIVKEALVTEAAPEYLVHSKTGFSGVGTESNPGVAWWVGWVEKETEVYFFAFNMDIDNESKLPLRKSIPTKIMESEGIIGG
T1 sequence (P14489 whole entry): as above
Sequence of Beta-lactamase (Enterobacter cloacae) (P05364 21-381 limits assumed): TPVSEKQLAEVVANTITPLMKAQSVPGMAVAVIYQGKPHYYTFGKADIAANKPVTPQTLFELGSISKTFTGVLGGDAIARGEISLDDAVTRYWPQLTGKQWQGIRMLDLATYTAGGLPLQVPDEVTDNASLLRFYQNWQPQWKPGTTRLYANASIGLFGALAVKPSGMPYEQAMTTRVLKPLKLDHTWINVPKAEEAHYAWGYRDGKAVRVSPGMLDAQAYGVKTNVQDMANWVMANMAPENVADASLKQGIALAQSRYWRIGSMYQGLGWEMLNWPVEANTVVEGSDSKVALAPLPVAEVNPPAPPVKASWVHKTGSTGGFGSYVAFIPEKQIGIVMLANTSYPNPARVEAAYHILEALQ

The pKi is the negative decadic logarithm of the Ki, by convention in mol/L. Low readings indicate a high Ki, high ones a low Ki. As usually defined, the residual activity is the activity still measured, relative to the control. The molecule `NC(CC(=O)O)(CC(=O)O)C(=O)O` gave a negative-log Ki (pKi) in [1] of 3.82. The residual activity in assay [2] was 95%; in [3] it was 100%; in assay [4], 81%; in assay [5], 88%.
`NC(CC(=O)OCc1ccccc1)(CC(=O)OCc1ccccc1)C(=O)OCc1ccccc1` gave a negative-log Ki (pKi) at Beta-lactamase OXA-10 [6] of 4.02. For the same molecule, the residual activity in [2] worked out at 100%; in the assay on Bacillus cereus, 90%; in [5], 100%; in assay [7] it was 10%.
The molecule `O=C(COc1ccccc1)NC(CC(=O)OCc1ccccc1)(CC(=O)OCc1ccccc1)C(=O)OCc1ccccc1` gave a pKi on Beta-lactamase OXA-10 [8] of 4.70. In addition, the residual activity in assay [7] was 10%.
